Measured values published in PubChem BioAssay AID624380 (The Scripps Research Institute Molecular Screening Center, 2012).
Hit rate of the full screen: of about 2,300 compounds, about 120 (5.2%) were called active. Only a sample is shown. Values without a mark were called inactive.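 How the source made its calls: active means mean activation above the mean of DMSO-only wells plus 3 SD (cut at about 0.5% in these data); inactive means the rest.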

Molecular target: Mu-type opioid receptor (Homo sapiens) (UniProt P35372)
Experiment: OPRM1 agonists via beta-arrestin recruitment, confirmation, counter-screen for mouse HTR2A agonist project, cell-based, luminescence, single concentration (AID 624380)
Details: U2OS OPRM1 beta-arrestin PathHunter, at 9.3 µM, hits give high values, DMSO 0%, DAMGO 9.3 µM 100%
In short: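 Test system: U2OS cells, OPRM1–beta-arrestin fragment complementation / Quantity: 1000 cells per well seeded a day ahead / Timing: 3 h compound treatment, 37 °C, 1 h room-temperature reagent step / Measured by: chemiluminescence from reconstituted beta-galactosidase after detection reagent addition / Control set: DAMGO high control, DMSO low control / Repeats: three replicate wells per compound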

Sequence of Mu-type opioid receptor (Homo sapiens) (P35372 whole entry, looked up): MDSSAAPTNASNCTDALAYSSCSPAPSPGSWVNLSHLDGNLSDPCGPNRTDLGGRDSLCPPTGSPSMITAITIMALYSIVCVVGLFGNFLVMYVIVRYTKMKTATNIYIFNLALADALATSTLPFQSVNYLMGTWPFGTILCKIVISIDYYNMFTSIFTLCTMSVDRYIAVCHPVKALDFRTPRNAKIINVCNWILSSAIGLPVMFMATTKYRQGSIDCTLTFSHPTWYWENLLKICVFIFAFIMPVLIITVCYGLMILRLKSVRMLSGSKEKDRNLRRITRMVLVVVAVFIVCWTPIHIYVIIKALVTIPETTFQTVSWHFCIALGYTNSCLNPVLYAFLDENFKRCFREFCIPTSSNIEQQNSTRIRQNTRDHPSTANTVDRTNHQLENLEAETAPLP

Structure (SMILES) | activation
O=C(O)C1C2C=CC(O2)C1C(=O)NCCc1cccc(Cl)c1 (stereo unspecified) | -0.74%
COC(=O)c1ccc(CSc2nnc(NC(C)C)s2)cc1 | -0.75%
C/C(=N\NC(=S)NC1CCCCC1)c1ccc(C)o1 | -0.73%
O=S(=O)(c1ccc(OCC(O)CN2CCN(c3ccccc3Cl)CC2)cc1)N1CCOCC1 (stereo unspecified) | -0.67%
COc1ccccc1CN1CCN(Cc2cc(OC)c(OC)cc2OC)CC1 | -0.5%
N/C(=N\S(=O)(=O)c1cc(C(F)(F)F)cc(C(F)(F)F)c1)c1cccs1 | 0.39%
CCOCCCNC(=O)Cc1cc(=O)[nH]c(=O)[nH]1 | -0.49%
O=C(c1ccncc1)N1CCN(c2ccc3ccccc3n2)CC1 | 0.53% (active)
COc1ccc(N2CC(C(=O)NCCN3C(=O)S/C(=C\c4cccnc4)C3=O)CC2=O)c(OC)c1 (stereo unspecified) | -0.55%
Cc1ccc(NC(=O)CCOc2ccccc2)cc1S(=O)(=O)Nc1ccccc1Cl | -0.34%
Cc1cc(C(=O)OCC(=O)N2c3ccccc3NC(=O)C2(C)C)c(C)n1-c1ccccc1 | -0.15%
O=C1CCc2cc(S(=O)(=O)N3CCC(C(=O)NCc4ccccc4Cl)CC3)ccc2N1 | -0.62%
Cc1cc([N+](=O)[O-])ccc1NC1CCCC1 | 0.02%
CC(Nc1ccccc1)c1cccnc1 (stereo unspecified) | -0.58%
COC(=O)Cn1nc(-c2ccccc2)c2cc(Cl)ccc21 | -0.43%
O=C(CNCc1cccs1)Nc1cc(S(=O)(=O)N2CCCC2)ccc1Cl | -0.34%
Oc1ccc(CN2CCN(c3ncccn3)CC2)cc1 | -0.36%
Cc1ccc(S(=O)(=O)N2CCN(c3ncnc4ccccc34)CC2)cc1 | 0.43%
O=C(COC(=O)c1cc(S(=O)(=O)N2CCOCC2)ccc1F)NC1CC1 | -0.39%
COc1cccc(OC)c1OCCN1CCN(C(=O)c2ccco2)CC1 | -0.41%
CSc1nsc(SCC(=O)Nc2cc(C(=O)O)ccc2C)n1 | -0.51%
CCn1cc(C(=O)OCC(=O)Nc2cccc(C)c2)c(=O)c2ccc(C)nc21 | -0.4%
Cc1oc2cc(Br)c(O)c(Br)c2c1C(=O)c1ccccc1 | -0.51%
CC(=O)c1ccc(OCC(=O)N(C)C2CCS(=O)(=O)C2)cc1 (stereo unspecified) | -0.71%

Structure (SMILES) | activation
COc1ccc(C2c3[nH]c4ccccc4c3C[C@H]3C(=O)N(CC(C)C)CC(=O)N23)c(OC)c1 (stereo partly specified) | -0.31%
FC(F)(F)COc1nc(N2CCCCC2)nc(N2CCNCC2)n1 | -0.49%
NNc1cccc(C=Cc2ccccc2)cc1=O | 0.48%
O=C1CC(c2cccc(Cl)c2)CC(O)=C1C=Nc1ccccc1 (stereo unspecified) | -0.61%
CCCCC(CC)CNC(=O)CCCCn1c(=O)[nH]c2ccsc2c1=O (stereo unspecified) | -0.47%
C=CCn1c(=NC(=O)c2cccs2)sc2cc(NC(C)=O)ccc21 | 0.46%
COC(=O)[C@]12CCCCC=C1N(CCC1=CCCCC1)C(=O)[C@H](CC(=O)NCC1CCCCC1)C2 | -0.46%
Cc1c(C(=O)NCC2CC2)sc(=O)n1Cc1cccc(F)c1 | -0.53%
CN(C)[C@@H]1C(=O)C(C(N)=O)=C(O)[C@@]2(O)C(=O)C3=C(O)c4c(O)ccc(Cl)c4[C@@H](O)[C@H]3C[C@@H]12 | -0.63%
CCOC(=O)/C=c1\s/c(=C\c2ccccc2OC)c(=O)n1CC(=O)N1CCOCC1 | -0.62%
CCCN(CCc1ccccc1)C1CCc2c(O)cccc2C1 (stereo unspecified) | 0.3%
COc1ccc(/C=N/Nc2ccccc2C(=O)O)cc1 | 0.45%
CO/N=C/CC(=O)c1ccc(OC)cc1 | -0.34%
Cc1ccc2nc(-c3ccncc3)cc(C(=O)Nc3ccncc3)c2c1 | 3.9% (active)
COc1ccc(CNC(=O)c2ccc(NS(=O)(=O)c3ccc4[nH]c(=O)[nH]c4c3)cc2)cc1OC | -0.74%
COc1ccc(NS(=O)(=O)c2cc(C(=O)Nc3ccccc3C(=O)O)ccc2C)cc1 | -0.47%
CCCC(=O)N=c1sc2cccc(F)c2n1C | -0.39%
O=C(Nc1cc(=O)[nH]c2ncnn12)c1ccccc1Cl | -0.64%
CC(C)c1cc(C(=O)O)on1 | -0.13%
COC(=O)c1cc(N2CCNCC2)nc2ccccc12 | -0.87%
Cc1cccc(CN2CCN(C3CN(Cc4cn(Cc5cc(C)cc(C)c5)nn4)S(=O)(=O)C3)CC2)c1 (stereo unspecified) | -0.64%
Cc1cc(C)n(S(=O)(=O)c2cccc([N+](=O)[O-])c2)n1 | -0.31%
CNCC(O)c1ccc(O)c(O)c1 (stereo unspecified) | -0.22%
O=C(NCc1ccco1)c1cccn2c(=O)c3c4c(sc3nc12)CCCC4 | -0.39%

Structure (SMILES) | activation
Cc1ccc(C(=O)N/C(=C/c2cccs2)C(=O)N2CCCCC2)cc1 | -0.51%
COc1cccc(NC(=O)CSc2nnc(-c3cccnc3)o2)c1 | -0.3%
COc1ccc2c(Cl)c(-c3nnco3)sc2c1 | -0.41%
CCOC(=O)[C@]12CCCC=C1N(Cc1ccc3c(c1)OCO3)C(=O)[C@H](CC(=O)NCc1cccs1)C2 | -0.19%
N#CCSc1nn(-c2ccc(F)cc2)c(=S)s1 | -0.5%
Cc1[nH]c2ccccc2c1CCN(Cc1cccs1)C(=S)NC(C)(C)C | -0.25%
CCn1c(SCC(=O)N2CCCC2=O)nc2ccccc21 | -0.43%
O=C(OCC(=O)N1CCOCC1)c1ccc2ccccc2c1 | -0.5%
C[C@@H]1ON(C)[C@H]2C[C@H]3c4cc(N5CCN(C)CC5)ccc4CCN3C(=O)[C@@H]12 | -0.06%
Cc1ccc2c(c1)NCC(C(=O)NC1CCC(C)CC1)O2 (stereo unspecified) | -0.52%
COc1ccc(/C(=N\O)c2nccc3cc(OC)c(OC)cc23)cc1OC | -0.42%
CSc1ncnc2c1ncn2CCCNCc1cccs1 | -0.51%
CCOC(=O)c1cc(-c2ccccc2C)n(Cc2cc(C)no2)n1 | -0.46%
COc1ccc(C(C)=O)cc1COC(=O)Cn1cnc2ccccc2c1=O | 0.31%
Cn1c2c(c(=O)n(C)c1=O)C(c1ccc(O)cc1)Nc1ccccc1O2 (stereo unspecified) | -0.51%
CCCCn1c(N)c(N(CC(C)C)C(=O)CSc2ccc([N+](=O)[O-])cc2)c(=O)[nH]c1=O | -0.28%
COc1ccc2[nH]cc(CCN3C(=O)c4ccc(C(=O)O)cc4C3=O)c2c1 | -0.57%
CC(=O)N1c2ccc(S(=O)(=O)N3CCC(C(=O)NC4CCCCC4C)CC3)cc2CC1C (stereo unspecified) | -0.74%
O=C(O)c1ccc(S(=O)(=O)N2CCC(Cc3ccccc3)CC2)cc1 | -0.67%
O=C(Cc1ccsc1)N1CCN(S(=O)(=O)c2cc(C(F)(F)F)cc(C(F)(F)F)c2)CC1 | -0.45%
CCOc1ccc(/C(O)=C2\C(=O)C(=O)N(c3ccc(OC)cc3)C2c2ccccc2[N+](=O)[O-])cc1 (stereo unspecified) | -0.58%
CC1(Cc2cccc(C#N)c2)C(=O)Nc2ccc(-c3cccc(C(F)(F)F)c3)cc21 (stereo unspecified) | -0.07%
CCCCNc1c(-c2cccc(Sc3ccc(OC)cc3)c2)nc2ccccn12 | -0.06%
